PMC6174986 (Journal of Clinical Pharmacology, 2018)
Like-named read-outs stand apart in the source and are kept apart here.

Tests used:
[1] = cited from earlier work
[2] = Population pharmacokinetic analysis of daclatasvir plasma concentrations; type: in vivo, human
Procedure, shortened: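 Japanese adults ≥ 20 years with chronic HCV genotype 1 (compensated cirrhosis allowed) from 4 clinical studies; oral 10 or 60 mg once daily, with asunaprevir or pegIFN/RBV. Plasma levels by validated LC‑MS/MS; below‑LLOQ samples excluded. Nonlinear mixed‑effects model: log‑normal interindividual variability, log‑transform‑both‑sides residual error, backward covariate elimination (P < .001), bootstrap 95% CIs.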

[3] = healthy Japanese volunteers, within the dose range studied; cited from earlier work
[4] = system: P‐glycoprotein transporter; conditions: cited from earlier work
[5] = cited from earlier work; remark: listed apart in the source
[6] = system: cytochrome P450 (CYP) 3A4; conditions: cited from earlier work
[7] = cited from earlier work; remark: listed apart in the source
[8] = tablet formulation used in phase 1/2 studies; cited from earlier work
[9] = mild impairment (Child‐Pugh class A cirrhosis); cited from earlier work
CYP2D6 = conditions: asunaprevir; cited from earlier work
[10] = Population pharmacokinetic analysis of asunaprevir plasma concentrations; type: in vivo, human
Procedure, shortened: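 Japanese adults ≥20 y with chronic genotype 1 HCV (compensated cirrhosis allowed), from 2 clinical studies; oral 200 or 600 mg twice-daily tablet or 100 mg twice-daily soft-gel. Plasma by validated LC-MS/MS; below-LLOQ excluded. One-compartment, first-order absorption; log-normal IIV on CL/F, V/F; additive log-scale residual. Backward elimination (P < .001); bootstrap 95% CIs; 5th/95th covariate percentiles versus typical.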

[11] = system: organic anion transporting polypeptide(OATP); conditions: asunaprevir; cited from earlier work
[12] = final popPK model, Japanese HCV subjects

COC(=O)N[C@H](C(=O)N1CCC[C@H]1c1nc(-c2ccc(-c3ccc(-c4c[nH]c([C@@H]5CCCN5C(=O)[C@@H](NC(=O)OC)C(C)C)n4)cc3)cc2)c[nH]1)C(C)C [daclatasvir, Daclatasvir]
Excreted via feces in an unchanged form [1]: ~88% | Renal elimination [1]: ~7 % of dose | Interindividual variability of CL/F ([2]; base popPK model): 39.7% | Interindividual variability of V/F ([2]; base popPK model): 40.7% | Effect of cirrhosis status and ALT/AST levels on CL/F ([2]; covariate analysis): not identified as significant covariates | CL/F reduction, women relative to men ([2]; final model): approximately 10% | V/F lower than at median (reference) body weight of 56 kg ([2]; final model, 5th percentile of baseline body weight, 42.8 kg): ~15% | V/F higher than at median (reference) body weight of 56 kg ([2]; final model, 95th percentile of baseline body weight, 78 kg): ~22% | Interindividual variability of CL/F ([2]; final popPK model): 39.4% | Interindividual variability of Ka ([2]; final popPK model): 86.9% | Interindividual variability of V/F ([2]; final popPK model): 38.1% | Random effect CL/F: V/F, ω1,2, covariance (correlation) ([2]; final popPK model): 0.141 (0.941) | Ka (absorption rate constant), θ3 [2, 12]: 0.865 h^‐1 | V/F (apparent volume of central compartment), θ2 ([2]; final popPK model, Japanese HCV subjects, reference BBWT 56 kg): 64.2 L | V/F ∼BBWT (baseline body weight) covariate coefficient, θ14 ([2]; final popPK model, reference 56 kg): 0.605 | CL/F ∼BCRCL (baseline creatinine clearance) covariate coefficient, θ10 ([2]; final popPK model, reference 86.48 mL/min): 0.235 | Dose‐exposure relationship [3]: generally linear | Interaction with P‐glycoprotein transporter ([4]; daclatasvir): substrate and inhibitor | Association between exposure and degree of hepatic impairment or biochemical/serological markers of liver dysfunction [5]: no obvious association | Effects on levels of the sensitive CYP3A probe midazolam in plasma ([6]; daclatasvir): minimal effects | Interaction with CYP3A4 ([6]; daclatasvir): substrate and weak inducer

C=C[C@@H]1C[C@]1(NC(=O)[C@@H]1C[C@@H](Oc2ncc(OC)c3ccc(Cl)cc23)CN1C(=O)[C@@H](NC(=O)OC(C)(C)C)C(C)(C)C)C(=O)NS(=O)(=O)C1CC1 [asunaprevir, Asunaprevir]
Observed AUC ([7]; AI447017, phase 2 study, 200‐mg tablet formulation): 2950 ng·h/mL | Observed AUC ([7]; AI447026, phase 3 study, 100‐mg soft‐gel capsule): 2155 ng·h/mL | Dose‐exposure relationship [3]: generally increased dose‐proportionally | Interaction with p‐glycoprotein ([4]; asunaprevir): weak inhibitor | Food effect [8]: Significant food effects | Steady‐state exposures [9]: not changed | Interaction with CYP2D6 (CYP2D6): moderate inhibitor | Impact of OATP1B1 haplotypes (4 categories) on CL/F ([10]; covariate analysis, Japanese population): did not show statistical significance | CL/F at 5th percentile of time‐varying AST compared with the median baseline AST ([10]; final model, AST at last PK sampling point 16 U/L, higher): 1.57 fold | CL/F at 5th percentile of baseline AST relative to median baseline AST of 52 U/L ([10]; final model, baseline AST 22 U/L, higher): 1.67 fold | CL/F for cirrhotic subjects relative to subjects without cirrhosis ([10]; final model, printed as fold lower): 0.65 fold | Interindividual variability of CL/F ([10]; final popPK model): 41.5% | Interindividual variability of V/F ([10]; final popPK model): 93.4% | Ka (absorption rate constant), θ3 [10, 12]: 0.228 h^‐1 | V/F (apparent volume of central compartment), θ2 ([10]; final popPK model, Japanese HCV subjects, phase 2 tablet reference): 75.1 L | Interaction with CYP3A4 ([6]; asunaprevir): weak inducer and sensitive substrate | Interaction with OATP‐mediated uptake transport [11]: weak inhibitor and sensitive substrate
